The text below walks through data of ChEMBL document CHEMBL3044618, “Repellent constituents of essential oil of Cymbopogon distans aerial parts against two stored-product insects” (2011).

Common to all, as to format: functional
The subject of assay [1] is Tribolium castaneum. Put plainly: Insecticidal activity against adult Tribolium castaneum (red flour beetle) assessed as repellent activity at 0.0016 nL/cm2 after 2 hr. The gist of the method: (§1)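 Adult T. castaneum, about 2 weeks old, reared on wheat flour plus yeast (10:1, w/w) in the dark at 28–30 °C and 70–80% RH. In Fluon-coated 9 cm dishes, half of a 9 cm filter paper received 500 μL of acetone solution and the other half received acetone, then both were air-dried. Insects on each half were counted at 2 and 4 h. Percent repellency was computed from the counts. Five replicates, three runs.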

The subject of assay [2] is Tribolium castaneum. Put plainly: Insecticidal activity against adult Tribolium castaneum (red flour beetle) assessed as repellent activity at 16 nL/cm2 after 2 hr. The gist of the method: as §1
The subject of assay [3] is Tribolium castaneum. Put plainly: Insecticidal activity against adult Tribolium castaneum (red flour beetle) assessed as repellent activity at 0.016 nL/cm2 after 4 hr. The gist of the method: as §1
For assay [4], the system named is Tribolium castaneum. Put plainly: Insecticidal activity against adult Tribolium castaneum (red flour beetle) assessed as repellent activity at 16 nL/cm2 after 4 hr. The gist of the method: as §1
Assay [5] relates to Liposcelis bostrychophila. Put plainly: Insecticidal activity against adult Liposcelis bostrychophila (booklice) assessed as repellent activity at 1.6 nL/cm2 after 2 hr. Summed up: (§2)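 Adult booklice, about 2 weeks old, from dark cultures at 28–30 °C and 70–80% RH on milk powder/active yeast/flour (1:1:1). Half of a 6 cm filter paper received 150 μL of sample in acetone; the other half received acetone; both were air-dried. Papers were placed in Fluon-coated 6 cm Petri dishes. Insects on each half were counted at 2 and 4 h. PR = (Nc−Nt)/(Nc+Nt)×100. Five replicates, repeated three times.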

In assay [6] the test system is Liposcelis bostrychophila. Put plainly: Insecticidal activity against adult Liposcelis bostrychophila (booklice) assessed as repellent activity at 13 nL/cm2 after 4 hr. Summed up:
as §2

Assay [7] deals with Tribolium castaneum. Put plainly: Insecticidal activity against adult Tribolium castaneum (red flour beetle) assessed as repellent activity at 0.0016 nL/cm2 after 4 hr. Summed up: as §1
Assay [8] has as its system Tribolium castaneum. Put plainly: Insecticidal activity against adult Tribolium castaneum (red flour beetle) assessed as repellent activity at 0.016 nL/cm2 after 2 hr. Summed up:
as §1

Assay [9] has as its system Tribolium castaneum. Put plainly: Insecticidal activity against adult Tribolium castaneum (red flour beetle) assessed as repellent activity at 0.16 nL/cm2 after 2 hr. Summed up:
as §1

Assay [10] deals with Liposcelis bostrychophila. Put plainly: Insecticidal activity against adult Liposcelis bostrychophila (booklice) assessed as repellent activity at 1.6 nL/cm2 after 4 hr. Summed up:
as §2

Assay [11] relates to Liposcelis bostrychophila. Put plainly: Insecticidal activity against adult Liposcelis bostrychophila (booklice) assessed as repellent activity at 13 nL/cm2 after 2 hr. The gist of the method: as §2
For assay [12], the system named is Liposcelis bostrychophila. Put plainly: Insecticidal activity against adult Liposcelis bostrychophila (booklice) assessed as repellent activity at 3.2 nL/cm2 after 4 hr. Summed up: as §2
The test system of assay [13] is Tribolium castaneum. Put plainly: Insecticidal activity against adult Tribolium castaneum (red flour beetle) assessed as repellent activity at 1.6 nL/cm2 after 2 hr. Summed up: as §1
Assay [14] relates to Liposcelis bostrychophila. Put plainly: Insecticidal activity against adult Liposcelis bostrychophila (booklice) assessed as repellent activity at 26 nL/cm2 after 2 hr. Summed up:
as §2

Assay [15] has as its system Liposcelis bostrychophila. Put plainly: Insecticidal activity against adult Liposcelis bostrychophila (booklice) assessed as repellent activity at 26 nL/cm2 after 4 hr. The gist of the method: as §2
In assay [16] the test system is Liposcelis bostrychophila. Put plainly: Insecticidal activity against adult Liposcelis bostrychophila (booklice) assessed as repellent activity at 6.4 nL/cm2 after 4 hr. The gist of the method: as §2
The subject of assay [17] is Tribolium castaneum. Put plainly: Insecticidal activity against adult Tribolium castaneum (red flour beetle) assessed as repellent activity at 1.6 nL/cm2 after 4 hr. The gist of the method:
as §1

For assay [18], the system named is Liposcelis bostrychophila. Put plainly: Insecticidal activity against adult Liposcelis bostrychophila (booklice) assessed as repellent activity at 6.4 nL/cm2 after 2 hr. Summed up:
as §2

The test system of assay [19] is Liposcelis bostrychophila. Put plainly: Insecticidal activity against adult Liposcelis bostrychophila (booklice) assessed as repellent activity at 3.2 nL/cm2 after 2 hr. The gist of the method:
as §2

Assay [20] relates to Tribolium castaneum. Put plainly: Insecticidal activity against adult Tribolium castaneum (red flour beetle) assessed as repellent activity at 0.16 nL/cm2 after 4 hr. The gist of the method:
as §1

In the case of `CC(C)=CCC/C(C)=C/CO` [GERANIOL], the Repellency with Tribolium castaneum [1] is on record as -10%; with Tribolium castaneum [2], 96%; with Tribolium castaneum [3], -10%; with Tribolium castaneum [4], 86%; in assay [5] it was 42%; in assay [6], 82.5%. Moreover, the Repellency was -14% with Tribolium castaneum [7]; -12% in the assay with Tribolium castaneum [8]; 14% with Tribolium castaneum [9]; 44% in assay [10]; 95% in assay [11]; 74% in assay [12]. Besides, the Repellency in the assay with Tribolium castaneum [13] was determined as 58%; in assay [14], 86%; in assay [15] it was 92%; in assay [16] it was 96%; with Tribolium castaneum [17], 60%; in assay [18] it was 90%. In addition, the figures for the Repellency (in assay [19]; with Tribolium castaneum [20]) were 84% and 14%, respectively.
Regarding `CC(C)=CCC[C@@H](C)CCO` [(+)-CITRONELLOL], the Repellency is reported as 40% in the assay on Tribolium castaneum [1]; 88% in the assay on Tribolium castaneum [2]; 48% in the assay on Tribolium castaneum [3]; 96% in the assay on Tribolium castaneum [4]; 28% in [5]; 76% in [6]. The Repellency in the assay with Tribolium castaneum [7] was determined as 36%; in the assay on Tribolium castaneum [8] it was 44%; with Tribolium castaneum [9] it was 64%; in assay [10], 32%; in assay [11] it was 66%; in [12] it was 44%. Besides, the Repellency with Tribolium castaneum [13] came to 82.5%; in assay [14] it was 96%; in [15] it was 82%; in assay [16] it was 64%; in the assay with Tribolium castaneum [17], 75%; in [18], 66%. Moreover, the Repellency in assay [19] is 52%; in the assay with Tribolium castaneum [20], 66%.
In the case of `CC(C)=CCC[C@@H](C)CC=O` [CITRONELLAL], the Repellency is recorded as -20% in the assay with Tribolium castaneum [1]; 16% with Tribolium castaneum [2]; -16% in the assay on Tribolium castaneum [3]; -4% in the assay with Tribolium castaneum [4]; -10% in assay [5]; 4% in [6]. Further, the Repellency in the assay on Tribolium castaneum [7] was 0%; in the assay on Tribolium castaneum [8], 4%; with Tribolium castaneum [9], 10%; in [10], -10%; in assay [11], -10%; in assay [12], 12%. Besides, the Repellency with Tribolium castaneum [13] is recorded as -12%; in assay [14], 36%; in [15], 34%; in [16] it was 6%; in the assay with Tribolium castaneum [17] it was -16%; in [18], 20%. Further, the Repellency is reported as -4% in assay [19] and 6% with Tribolium castaneum [20].
With `C=C(C)[C@H]1CC=C(C)CC1` [D-LIMONENE], the Repellency is listed as 20% in the assay on Tribolium castaneum [1]; 20% in the assay on Tribolium castaneum [2]; -36% in the assay with Tribolium castaneum [3]; -4% with Tribolium castaneum [4]; -6% in assay [5]; 30% in assay [6]. Moreover, the Repellency in the assay with Tribolium castaneum [7] is given as 12%; in the assay with Tribolium castaneum [8] it was -36%; with Tribolium castaneum [9], 2%; in assay [10], -4%; in assay [11], -4%; in assay [12], -22%. For the same molecule, the Repellency in the assay on Tribolium castaneum [13] is on record as -22%; in assay [14] it was 36%; in [15], 40%; in [16], -18%; in the assay with Tribolium castaneum [17], -44%; in assay [18], -20%. For the same molecule, the Repellency in assay [19] is on record as -10%; in the assay on Tribolium castaneum [20], 8%.
Take `CCN(CC)C(=O)c1cccc(C)c1` [DIETHYLTOLUAMIDE]: the Repellency in the assay with Tribolium castaneum [1] is -34%; with Tribolium castaneum [2] it was 92%; with Tribolium castaneum [3] it was -4%; in the assay on Tribolium castaneum [4] it was 90%; in assay [5], 46%; in [6], 94%. Further, the Repellency is listed as -46% with Tribolium castaneum [7]; 0% in the assay with Tribolium castaneum [8]; 0% in the assay with Tribolium castaneum [9]; 42% in assay [10]; 100% in assay [11]; 64% in assay [12]. In addition, the Repellency in the assay with Tribolium castaneum [13] is 6%; in assay [14], 96%; in assay [15] it was 94%; in assay [16], 92%; in the assay with Tribolium castaneum [17], -12%; in assay [18], 84%. Besides, the Repellency in [19] was 82%; with Tribolium castaneum [20], -16%.
